Data published in ChEMBL document CHEMBL1138850, “Synthesis of 2-methyl-3-indolylacetic derivatives as anti-inflammatory agents that inhibit preferentially cyclooxygenase 1 without gastric damage” (2006).
The source made the active and inactive calls. The calls are words filed in the database; no cut-off is given here.

Tests used:
[1] = molecular target: T1, Prostaglandin G/H synthase 1 (Mus musculus) (UniProt P22437); assay: Activity at COX1 assessed as inhibition of arachidonic acid-induced PGE2 production in J774 cells at 100 uM; assay type: cell-based
T1 sequence (whole entry): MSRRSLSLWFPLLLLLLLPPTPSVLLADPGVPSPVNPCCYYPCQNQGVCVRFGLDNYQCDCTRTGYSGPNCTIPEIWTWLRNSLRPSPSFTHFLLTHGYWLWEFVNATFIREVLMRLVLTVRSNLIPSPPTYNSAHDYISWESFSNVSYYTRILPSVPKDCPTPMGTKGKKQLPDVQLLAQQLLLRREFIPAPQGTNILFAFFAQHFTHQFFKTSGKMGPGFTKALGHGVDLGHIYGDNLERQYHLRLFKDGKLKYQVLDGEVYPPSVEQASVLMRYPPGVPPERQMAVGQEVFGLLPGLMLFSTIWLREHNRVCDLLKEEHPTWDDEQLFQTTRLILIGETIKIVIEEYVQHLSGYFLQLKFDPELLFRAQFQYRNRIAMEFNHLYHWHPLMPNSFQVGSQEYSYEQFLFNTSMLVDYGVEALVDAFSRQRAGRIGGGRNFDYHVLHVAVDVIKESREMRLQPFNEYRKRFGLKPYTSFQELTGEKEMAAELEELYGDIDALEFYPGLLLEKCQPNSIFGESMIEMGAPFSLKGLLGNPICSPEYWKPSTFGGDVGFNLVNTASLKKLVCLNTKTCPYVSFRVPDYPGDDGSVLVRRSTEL
Summary of the method: (§1)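 Murine J774 macrophages were grown in DMEM with 10% FBS, adhered for 2 h at 37 °C, then switched to serum-free medium. Cells were pretreated with compound (0.01-100 µM, ethanol vehicle) for 15 min, then given 15 µM arachidonic acid for 30 min at 37 °C. Supernatant PGE2 was measured by radioimmunoassay. Triplicate wells; % inhibition vs control, mean of three experiments.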

[2] = molecular target: T1, Prostaglandin G/H synthase 1 (Mus musculus); assay: Activity at COX1 assessed as inhibition of arachidonic acid-induced PGE2 production in J774 cells at 10 uM; assay type: cell-based; summary of the method: as §1
[3] = molecular target: T1, Prostaglandin G/H synthase 1 (Mus musculus); assay: Activity at COX1 assessed as inhibition of arachidonic acid-induced PGE2 production in J774 cells at 0.1 uM; assay type: cell-based; summary of the method: as §1
[4] = molecular target: T1, Prostaglandin G/H synthase 1 (Mus musculus); assay: Activity at COX1 assessed as inhibition of arachidonic acid-induced PGE2 production in J774 cells at 1 uM; assay type: cell-based; summary of the method: as §1
[5] = molecular target: T1, Prostaglandin G/H synthase 1 (Mus musculus); assay: Activity at COX1 assessed as inhibition of arachidonic acid-induced PGE2 production in J774 cells at 0.01 uM; assay type: cell-based; summary of the method: as §1
[6] = molecular target: T1, Prostaglandin G/H synthase 1 (Mus musculus); assay: Activity at COX1 assessed as inhibition of arachidonic acid-induced PGE2 production in J774 cells; assay type: cell-based; summary of the method: as §1
[7] = organism: Mus musculus; assay: Analgesic activity in mouse by formalin paw licking assay at 0-15 mins; assay type: functional, organism-based
Summary of the method: (§2)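 Mice (18-20 g) were dosed 1 h before intraplantar 5% formalin (10 µL), given under light enflurane anesthesia. A blinded observer scored paw licking in two phases: 0-15 min and 15-45 min.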

[8] = system: Mus musculus; assay: Antiinflammatory activity in carrageenan-induced mouse paw edema; assay type: functional, organism-based
Summary of the method: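 Mice (18-20 g), lightly anesthetized with enflurane, were dosed 1 h before subplantar 1% carrageenan in the left footpad. Paw volume was read by hydroplethysmometer before injection and at 2, 4, 6, 24, 48 and 72 h. Edema was taken as the increase over basal volume.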

[9] = organism: Mus musculus; assay: Analgesic activity in mouse by formalin paw licking assay at 15-45 mins; assay type: functional, organism-based; summary of the method: as §2
[10] = molecular target: T2, Prostaglandin G/H synthase 2 (Mus musculus) (UniProt Q05769); assay: Activity at COX2 assessed as inhibition of arachidonic acid-induced PGE2 production in LPS-stimulated J774 cells at 100 uM; assay type: cell-based
T2 sequence (whole entry): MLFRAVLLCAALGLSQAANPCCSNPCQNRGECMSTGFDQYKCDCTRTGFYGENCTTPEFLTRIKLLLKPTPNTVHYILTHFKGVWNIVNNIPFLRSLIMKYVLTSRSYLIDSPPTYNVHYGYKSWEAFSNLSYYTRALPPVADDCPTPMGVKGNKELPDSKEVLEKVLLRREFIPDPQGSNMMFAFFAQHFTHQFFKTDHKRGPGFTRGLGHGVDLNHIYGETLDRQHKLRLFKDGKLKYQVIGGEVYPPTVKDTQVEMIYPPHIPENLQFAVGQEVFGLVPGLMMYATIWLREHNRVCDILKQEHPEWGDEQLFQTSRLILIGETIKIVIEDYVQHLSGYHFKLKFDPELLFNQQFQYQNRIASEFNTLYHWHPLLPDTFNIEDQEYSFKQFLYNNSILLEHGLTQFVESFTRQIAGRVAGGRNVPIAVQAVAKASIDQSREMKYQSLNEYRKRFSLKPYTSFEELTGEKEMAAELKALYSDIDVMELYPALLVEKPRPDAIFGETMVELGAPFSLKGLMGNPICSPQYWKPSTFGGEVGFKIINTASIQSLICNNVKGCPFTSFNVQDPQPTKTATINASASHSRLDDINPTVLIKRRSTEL
Summary of the method: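 J774 cells were induced with S. typhosa LPS (10 µg/mL, 24 h) to express COX-2. Medium was replaced with fresh medium holding 15 µM arachidonic acid, with or without compound (0.01-100 µM, ethanol vehicle), for 30 min at 37 °C. Supernatant PGE2 was measured by radioimmunoassay. Triplicate wells; % inhibition vs control, mean of three experiments.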

[11] = system: Rattus norvegicus; assay: Gastric damage in rat at 100 mg/kg, po by GI damage assay; assay type: functional
Summary of the method: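 Rats (120-140 g) were fasted 18 h with water allowed, then dosed orally at 100 mg/kg; a vehicle group was included, six rats per group. After 5 h, stomachs were excised under pentobarbital. A blinded observer summed lesion lengths in mm per stomach. Analysis: Kruskal-Wallis with Dunn's post-test.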

[12] = organism: Mus musculus; assay: Analgesic activity in Swiss mouse by acetic acid-induced writhing test; assay type: functional, organism-based
Summary of the method: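 Male mice (25-30 g) received 0.6% acetic acid intraperitoneally and were caged singly. Writhes were counted over 15 min, starting from the first writhing movement.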

Row | SMILES | Activity [1] | Activity [2] | Activity [3] | Activity [4] | Activity [5] | Activity [6] | inhibition [1] [%] | inhibition [10] [%] | inhibition [2] [%] | Activity [7] | Activity [8] | Activity [9] | Activity [11] | Activity [12]
1 | Cc1c(CC(=O)O)c2cc(O)ccc2n1C1CCN(C)CC1 | inactive | inactive | inactive | inactive | inactive |  |  |  |  |  |  |  |  | 
2 | COc1ccc2c(c1)c(CC(=O)O)c(C)n2C(=O)c1ccc(Cl)cc1 [INDOMETHACIN] |  |  |  |  |  | Dose-dependent effect | 88 |  | 75 |  | Active |  | 50 mm | 

Now from value to compound, other results behind:

Row | Activity [1] | Activity [2] | Activity [3] | Activity [4] | Activity [5] | Activity [6] | inhibition [1] [%] | inhibition [10] [%] | inhibition [2] [%] | SMILES | Activity [7] | Activity [8] | Activity [9] | Activity [11] | Activity [12]
3 |  |  |  |  |  | Dose-dependent effect | 58 | 24 | 37 | CCOC(=O)Cc1c(C)n(C2CCN(C)CC2)c2ccc(OC)cc12 | inactive | Active | Active | 0.6 mm | Dose-dependent effect
4 | inactive | inactive | inactive | inactive | inactive |  |  |  |  | CCOC(=O)Cc1c(C)n(C2CCN(C)CC2)c2ccc(OC(C)=O)cc12 |  |  |  |  | 
5 |  |  |  |  |  | Dose-dependent effect | 64 |  | 57 | COc1ccc2c(c1)c(CC(=O)O)c(C)n2C1CCN(C)CC1 | inactive | Active | Active | inactive | Dose-dependent effect
